# Publication PMC10765384 (Bioorganic chemistry, 2023)
# Read-outs that look alike come from different tables or passages of the source.
# How the values were obtained:
# [1] = system: HBV DNA replication in HepAD38 cells; assay: Anti-HBV activity, 7-day assay in HepAD38 cells; type: cell-based, hepatitis B virus; settings: for EC50: read-out: Anti-HBV activity EC50; for EC90: read-out: Anti-HBV activity EC90
# [2] = Cytotoxicity, CellTiter 96 assay in PBM cells; type: cell-based, human; settings: human, peripheral blood mononuclear (PBM) cells
# How it was run: (§1)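 Colorimetric non-radioactive cell proliferation read-out (CellTiter 96). CC50 is the test compound concentration that inhibited cell growth by 50%.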
# [3] = Cytotoxicity, CellTiter 96 assay in CEM cells; type: cell-based, human; settings: human, T lymphoblast (CEM) cells
# How it was run: as §1
# [4] = Cytotoxicity, CellTiter 96 assay in Vero cells; type: cell-based, African green monkey; settings: African green monkey, kidney (Vero) cells
# How it was run: as §1
# [5] = Cytotoxicity, CellTiter 96 assay in HepG2 cells; type: cell-based, human; settings: human, hepatocellular carcinoma (HepG2) cells
# How it was run: as §1
# CYP 1A2 = biological target: T1, CYP 1A2 (Homo sapiens, UniProt P05177); assay: CYP inhibition in human liver microsomes; type: in vitro ADME
# T1 sequence (P05177 1-516): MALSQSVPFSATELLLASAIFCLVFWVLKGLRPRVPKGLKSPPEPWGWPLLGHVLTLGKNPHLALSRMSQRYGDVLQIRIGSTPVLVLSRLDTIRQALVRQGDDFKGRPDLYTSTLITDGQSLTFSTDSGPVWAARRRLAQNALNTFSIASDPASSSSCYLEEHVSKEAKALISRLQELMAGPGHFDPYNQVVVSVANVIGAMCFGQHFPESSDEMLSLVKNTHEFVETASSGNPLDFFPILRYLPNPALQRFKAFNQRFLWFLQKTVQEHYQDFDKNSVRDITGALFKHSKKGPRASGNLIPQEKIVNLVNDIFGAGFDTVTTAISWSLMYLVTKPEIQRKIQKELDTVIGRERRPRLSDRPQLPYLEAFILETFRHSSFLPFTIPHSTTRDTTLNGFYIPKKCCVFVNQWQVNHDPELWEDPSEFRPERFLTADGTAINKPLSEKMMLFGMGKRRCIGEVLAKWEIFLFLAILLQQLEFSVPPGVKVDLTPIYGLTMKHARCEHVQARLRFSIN
# How it was run: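 Known CYP450 probe substrates were incubated with human liver microsomes (0.05–0.2 mg/mL), 1 mM NADPH, 100 mM potassium phosphate pH 7.4 and 3 mM MgCl2 at 37°C, with or without 10 μM test compound, in duplicate. Reactions were quenched with a solution containing internal standards. Each substrate's signature metabolite was quantified by LC/MS/MS.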
# CYP 2B6 = biological target: T2, CYP 2B6 (Homo sapiens, UniProt P20813); assay: CYP inhibition in human liver microsomes; type: in vitro ADME
# T2 sequence (P20813 1-491): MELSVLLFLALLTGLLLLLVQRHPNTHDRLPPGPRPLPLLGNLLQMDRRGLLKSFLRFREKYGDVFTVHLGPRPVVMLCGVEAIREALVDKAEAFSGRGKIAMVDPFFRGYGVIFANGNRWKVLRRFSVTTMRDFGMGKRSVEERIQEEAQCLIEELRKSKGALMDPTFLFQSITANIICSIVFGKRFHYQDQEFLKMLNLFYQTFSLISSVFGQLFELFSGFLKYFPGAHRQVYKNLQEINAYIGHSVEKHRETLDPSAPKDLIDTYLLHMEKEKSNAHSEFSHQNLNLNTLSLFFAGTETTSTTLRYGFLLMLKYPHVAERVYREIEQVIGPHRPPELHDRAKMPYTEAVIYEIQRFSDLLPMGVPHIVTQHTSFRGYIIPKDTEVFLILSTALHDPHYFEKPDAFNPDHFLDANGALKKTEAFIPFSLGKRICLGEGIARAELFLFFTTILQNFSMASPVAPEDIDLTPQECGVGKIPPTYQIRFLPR
# CYP 2C8 = biological target: T3, CYP 2C8 (Homo sapiens, UniProt P10632); assay: CYP inhibition in human liver microsomes; type: in vitro ADME
# T3 sequence (P10632 1-490): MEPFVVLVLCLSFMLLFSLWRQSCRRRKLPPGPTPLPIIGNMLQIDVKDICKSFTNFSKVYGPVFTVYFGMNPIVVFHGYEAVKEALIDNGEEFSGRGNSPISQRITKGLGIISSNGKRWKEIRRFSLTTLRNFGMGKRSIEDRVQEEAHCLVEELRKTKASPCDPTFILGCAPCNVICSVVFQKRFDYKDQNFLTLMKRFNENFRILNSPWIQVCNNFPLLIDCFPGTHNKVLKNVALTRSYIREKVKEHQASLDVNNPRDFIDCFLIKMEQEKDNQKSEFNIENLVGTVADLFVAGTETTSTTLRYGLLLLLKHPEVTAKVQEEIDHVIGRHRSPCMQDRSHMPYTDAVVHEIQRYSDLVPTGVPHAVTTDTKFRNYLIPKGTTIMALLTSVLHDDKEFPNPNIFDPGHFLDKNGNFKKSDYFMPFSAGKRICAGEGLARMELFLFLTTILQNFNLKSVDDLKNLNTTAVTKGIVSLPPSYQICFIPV
# CYP 2C9 = CYP 2C9 (Homo sapiens, UniProt P11712); assay: CYP inhibition in human liver microsomes; type: in vitro ADME
# CYP 2C19 = CYP 2C19 (Homo sapiens, UniProt P33261); assay: CYP inhibition in human liver microsomes; type: in vitro ADME
# CYP 2D6 = CYP 2D6 (Homo sapiens, UniProt P10635); assay: CYP inhibition in human liver microsomes; type: in vitro ADME
# CYP 3A4 = CYP 3A4 (Homo sapiens, UniProt P08684); assay: CYP inhibition in human liver microsomes; type: in vitro ADME; settings: for CYP Inhibition (% at 10 μM) 3A4-M: midazolam substrate; for CYP Inhibition (% at 10 μM) 3A4-T: testosterone substrate
# [6] = Cell permeability across Caco-2 cell monolayer; type: in vitro ADME; settings: human
# How it was run: (§2)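 Bidirectional transport of 2 μM test compound across Caco-2 monolayers at pH 7.4, in duplicate, with final DMSO below 1%. Plates were held 2 hr at 37°C, 5% CO2, saturated humidity, without shaking. Starting, donor and receiver solutions were analysed by LC/MS/MS. Lucifer yellow rejection after transport checked monolayer integrity.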
# [7] = Liver microsome stability, mouse; type: in vitro ADME
# How it was run: (§3)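 Test compound (1 μM), alone or with ritonavir at 0.3, 1 or 3 μM, was incubated with 1 mg/mL mouse or human liver microsomes in 100 mM potassium phosphate pH 7.4 with 5 mM MgCl2. NADPH (final 1 mM) started the reaction at 37°C. Aliquots at 0–90 min were quenched in ice-cold methanol, centrifuged, diluted 1:1 with water, and analysed by LC-MS/MS. Propranolol was the positive control.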
# [8] = Liver microsome stability, human; type: in vitro ADME
# How it was run: as §3
# [9] = system: human peripheral blood mononuclear (PBM) cells; assay: Cytotoxicity, CellTiter 96 assay in PBM cells; type: cell-based; settings: read-out: Cytotoxicity CC50 PBM; PBM cells
# How it was run: as §1
# [10] = system: human T lymphoblast (CEM) cells; assay: Cytotoxicity, CellTiter 96 assay in CEM cells; type: cell-based; settings: read-out: Cytotoxicity CC50 CEM; CEM cells
# How it was run: as §1
# [11] = system: African green monkey kidney (Vero) cells; assay: Cytotoxicity, CellTiter 96 assay in Vero cells; type: cell-based; settings: read-out: Cytotoxicity CC50 Vero; Vero cells
# How it was run: as §1
# [12] = system: human hepatocellular carcinoma (HepG2) cells; assay: Cytotoxicity, CellTiter 96 assay in HepG2 cells; type: cell-based; settings: read-out: Cytotoxicity CC50 HepG2; HepG2 cells
# How it was run: as §1
# Formation of glutathione = type: in vitro ADME; settings: human liver microsomes 1 mg/mL, 1 mM GSH, 60 min, 37°C
# hERG = hERG (Homo sapiens, UniProt Q12809); assay: hERG inhibition, automated patch clamp in CHO cells; type: cell-based; settings: room temperature
# How it was run: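 Test article was applied at concentrations up to 10 μM, with n ≥ 3 per compound.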
# Caco-2 cell monolayer = assay: Cell permeability across Caco-2 cell monolayer; type: in vitro ADME
# How it was run: as §2
# HBV = settings: humanized mouse model, in combination with entecavir; ref [7],[8]; cited from earlier work
# [13] = Hepatitis B virus, HePAD38, 168 h
# [14] = HepAD38 cells, 7-day assay, HBV DNA
# Chain of CYP 3A4 (P08684 whole entry): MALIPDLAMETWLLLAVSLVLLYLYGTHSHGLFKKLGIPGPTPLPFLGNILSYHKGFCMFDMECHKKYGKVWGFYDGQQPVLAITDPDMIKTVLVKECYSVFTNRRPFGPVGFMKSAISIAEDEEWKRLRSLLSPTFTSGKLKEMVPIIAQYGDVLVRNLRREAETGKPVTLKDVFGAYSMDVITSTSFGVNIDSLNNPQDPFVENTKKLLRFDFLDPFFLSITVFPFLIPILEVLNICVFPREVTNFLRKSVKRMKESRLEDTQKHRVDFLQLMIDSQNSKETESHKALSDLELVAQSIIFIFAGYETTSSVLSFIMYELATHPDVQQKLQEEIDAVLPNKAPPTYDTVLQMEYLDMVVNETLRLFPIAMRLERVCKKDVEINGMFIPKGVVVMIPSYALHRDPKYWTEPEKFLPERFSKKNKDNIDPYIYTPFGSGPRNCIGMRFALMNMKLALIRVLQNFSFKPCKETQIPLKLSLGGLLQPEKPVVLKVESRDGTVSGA
# Chain of CYP 2D6 (P10635 whole entry): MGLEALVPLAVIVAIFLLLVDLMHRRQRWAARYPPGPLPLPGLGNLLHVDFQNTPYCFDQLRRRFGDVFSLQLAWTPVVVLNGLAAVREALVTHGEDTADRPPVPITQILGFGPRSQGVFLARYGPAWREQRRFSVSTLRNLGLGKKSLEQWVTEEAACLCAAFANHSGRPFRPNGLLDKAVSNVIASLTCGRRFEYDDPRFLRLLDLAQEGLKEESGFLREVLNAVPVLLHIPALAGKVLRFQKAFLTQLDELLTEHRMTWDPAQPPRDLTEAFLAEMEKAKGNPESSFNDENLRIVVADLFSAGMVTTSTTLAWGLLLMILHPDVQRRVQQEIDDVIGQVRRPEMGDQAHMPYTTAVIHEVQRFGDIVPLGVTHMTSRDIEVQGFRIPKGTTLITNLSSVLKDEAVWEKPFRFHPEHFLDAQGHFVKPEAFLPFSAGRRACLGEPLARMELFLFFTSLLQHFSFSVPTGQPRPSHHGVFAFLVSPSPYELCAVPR
# Chain of CYP 2C19 (P33261 whole entry): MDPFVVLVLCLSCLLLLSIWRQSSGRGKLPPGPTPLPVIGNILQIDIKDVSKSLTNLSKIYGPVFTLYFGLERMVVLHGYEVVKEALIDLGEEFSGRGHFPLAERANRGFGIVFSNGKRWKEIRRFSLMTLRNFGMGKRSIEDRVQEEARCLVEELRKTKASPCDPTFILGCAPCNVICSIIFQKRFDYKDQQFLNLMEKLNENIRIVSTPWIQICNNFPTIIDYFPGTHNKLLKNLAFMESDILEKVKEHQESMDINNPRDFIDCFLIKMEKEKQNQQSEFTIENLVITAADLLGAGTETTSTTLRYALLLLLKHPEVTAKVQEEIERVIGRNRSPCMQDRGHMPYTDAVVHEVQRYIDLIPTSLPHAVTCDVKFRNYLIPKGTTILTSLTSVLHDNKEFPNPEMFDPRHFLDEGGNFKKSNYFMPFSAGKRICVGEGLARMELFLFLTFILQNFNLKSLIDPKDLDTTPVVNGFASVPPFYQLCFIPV
# Chain of CYP 2C9 (P11712 whole entry): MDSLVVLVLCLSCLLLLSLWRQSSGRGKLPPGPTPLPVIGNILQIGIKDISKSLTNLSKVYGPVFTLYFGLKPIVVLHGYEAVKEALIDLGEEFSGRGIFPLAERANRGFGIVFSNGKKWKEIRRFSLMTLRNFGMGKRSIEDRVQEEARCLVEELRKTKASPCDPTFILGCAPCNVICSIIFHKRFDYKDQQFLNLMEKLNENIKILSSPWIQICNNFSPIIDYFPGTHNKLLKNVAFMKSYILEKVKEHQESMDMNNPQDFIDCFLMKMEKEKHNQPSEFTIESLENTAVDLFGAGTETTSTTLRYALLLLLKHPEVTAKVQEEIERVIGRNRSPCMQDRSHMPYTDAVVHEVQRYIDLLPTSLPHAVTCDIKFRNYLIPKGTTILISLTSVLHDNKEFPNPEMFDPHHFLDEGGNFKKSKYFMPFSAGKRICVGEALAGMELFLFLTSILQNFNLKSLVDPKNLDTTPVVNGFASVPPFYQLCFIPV
# Chain of hERG (Q12809 whole entry): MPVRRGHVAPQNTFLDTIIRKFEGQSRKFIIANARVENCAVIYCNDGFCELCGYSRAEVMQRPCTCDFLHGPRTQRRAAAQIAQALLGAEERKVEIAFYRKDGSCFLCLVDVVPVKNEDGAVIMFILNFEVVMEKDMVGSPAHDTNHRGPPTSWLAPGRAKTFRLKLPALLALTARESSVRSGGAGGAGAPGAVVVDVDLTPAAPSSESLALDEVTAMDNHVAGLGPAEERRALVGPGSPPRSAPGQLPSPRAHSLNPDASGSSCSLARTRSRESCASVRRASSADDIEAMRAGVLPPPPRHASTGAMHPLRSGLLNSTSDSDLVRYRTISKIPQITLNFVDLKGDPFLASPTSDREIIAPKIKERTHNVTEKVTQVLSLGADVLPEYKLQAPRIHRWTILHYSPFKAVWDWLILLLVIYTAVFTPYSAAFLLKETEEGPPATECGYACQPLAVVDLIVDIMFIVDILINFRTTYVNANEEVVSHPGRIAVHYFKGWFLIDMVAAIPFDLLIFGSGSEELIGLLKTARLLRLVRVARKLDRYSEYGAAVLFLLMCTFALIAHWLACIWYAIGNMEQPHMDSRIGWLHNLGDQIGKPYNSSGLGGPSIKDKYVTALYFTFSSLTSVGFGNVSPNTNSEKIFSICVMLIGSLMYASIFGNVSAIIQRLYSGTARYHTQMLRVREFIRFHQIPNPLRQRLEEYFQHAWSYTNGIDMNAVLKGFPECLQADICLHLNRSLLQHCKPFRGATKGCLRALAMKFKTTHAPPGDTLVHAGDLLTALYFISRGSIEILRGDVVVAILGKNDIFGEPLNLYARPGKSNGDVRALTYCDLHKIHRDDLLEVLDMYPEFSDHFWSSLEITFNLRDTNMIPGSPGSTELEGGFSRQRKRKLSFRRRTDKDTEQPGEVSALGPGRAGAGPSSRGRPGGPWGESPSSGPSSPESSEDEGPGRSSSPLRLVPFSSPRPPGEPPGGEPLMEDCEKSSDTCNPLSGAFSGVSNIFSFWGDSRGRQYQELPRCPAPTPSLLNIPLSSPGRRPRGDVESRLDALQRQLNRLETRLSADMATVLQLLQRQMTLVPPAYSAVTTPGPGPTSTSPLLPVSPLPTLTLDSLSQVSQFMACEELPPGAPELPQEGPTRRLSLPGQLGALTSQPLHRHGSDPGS
compound,measurement,setting,value
"C#CCn1c(C)c(C(=O)C(=O)NC(C)(C)C#C)c(C)c1C(=O)Nc1ccc(F)c(F)c1 [Compound 10a, N-(3,4-Difluorophenyl)-3,5-dimethyl-4-(2-((2-methylbut-3-yn-2-yl)amino)-2-oxoacetyl)-1-(prop-2-yn-1-yl)-1H-pyrrole-2-carboxamide]",EC50,[1]; [13],0.02 ± 0.03 nM
same,EC90,[1]; [13],0.0016 ± 0.0008 µM
same,CC50,[2],> 100 µM
same,CC50,[3],> 100 µM
same,CC50,[4],> 100 µM
same,CC50,[5],> 100 µM
same,CYP Inhibition (% at 10 μM) 1A2,CYP 1A2,9%
same,CYP Inhibition (% at 10 μM) 2B6,CYP 2B6,5%
same,CYP Inhibition (% at 10 μM) 2C8,CYP 2C8,95%
same,CYP Inhibition (% at 10 μM) 2C9,CYP 2C9,40%
same,CYP Inhibition (% at 10 μM) 2C19,CYP 2C19,34%
same,CYP Inhibition (% at 10 μM) 2D6,CYP 2D6,8%
same,CYP Inhibition (% at 10 μM) 3A4-M,CYP 3A4,40%
same,CYP Inhibition (% at 10 μM) 3A4-T,CYP 3A4,40%
same,"Papp A→B at 2 h, 2 μM","[6]; Caco-2, pH 7.4",33.5 ×10⁻⁶ cm/s
same,"Papp B→A at 2 h, 2 μM","[6]; Caco-2, pH 7.4",10.9 ×10⁻⁶ cm/s
same,"recovery at 2 h, 2 μM","[6]; Caco-2, pH 7.4, Mean Recovery % A-B, Caco-2, A-B",100%
same,"recovery at 2 h, 2 μM","[6]; Caco-2, pH 7.4, Mean Recovery % B-A, Caco-2, B-A",74.6%
same,fold improvement of half-life on co-incubation with ritonavir,"[7]; mouse liver microsomes, ritonavir at ratios up to 1/3",45 fold
same,half-life at 1 μM,"[7]; mouse, mouse liver microsomes, pH 7.4",2.4 min
same,fold improvement of half-life on co-incubation with ritonavir,"[8]; human liver microsomes, ritonavir at ratios up to 1/3",two-fold
same,half-life at 1 μM,"[8]; human, human liver microsomes, pH 7.4",9 min
"C#CCNC(=O)C(=O)c1c(C)c(C(=O)Nc2ccc(F)c(F)c2)n(C)c1C [GLP-26, reference compound]",EC50,[1]; [14],4.6 ± 2 nM
same,EC90,[1]; [14],0.0168 ± 0.0071 µM
same,CC50,[9],> 100 µM
same,CC50,[10],> 100 µM
same,CC50,[11],46 ± 30 µM
same,CC50,[12],> 100 µM
same,GSH % Reactive metabolites at 25 μM,Formation of glutathione,0.8%
same,hERG % Inhibition at 10 μM,hERG,46.6%
same,CYP Inhibition (% at 10 μM) 1A2,CYP 1A2,−9.6%
same,CYP Inhibition (% at 10 μM) 2B6,CYP 2B6,−1.6%
same,CYP Inhibition (% at 10 μM) 2C8,CYP 2C8,54%
same,CYP Inhibition (% at 10 μM) 2C9,CYP 2C9,11.7%
same,CYP Inhibition (% at 10 μM) 2C19,CYP 2C19,15.9%
same,CYP Inhibition (% at 10 μM) 2D6,CYP 2D6,9.5%
same,CYP Inhibition (% at 10 μM) 3A4-M,CYP 3A4,−7.2%
same,CYP Inhibition (% at 10 μM) 3A4-T,CYP 3A4,8.3%
same,Permeability A-B,"Caco-2 cell monolayer; Caco-2, 2 μM, pH 7.4, 2 hr, A-B",23.5 10^−6 cm/s
same,Permeability B-A,"Caco-2 cell monolayer; Caco-2, 2 μM, pH 7.4, 2 hr, B-A",22.8 10^−6 cm/s
same,Mean Recovery % A-B,"Caco-2 cell monolayer; Caco-2, A-B",86.3%
same,Mean Recovery % B-A,"Caco-2 cell monolayer; Caco-2, B-A",98.7%
same,Liver microsome stability t1/2 Mouse,"[7]; mouse liver microsomes 1 mg/mL, compound alone",41 min
same,Liver microsome stability t1/2 Human,"[8]; human liver microsomes 1 mg/mL, compound alone",>60 min
same,antiviral response,HBV,sustained antiviral response up to 12 weeks post treatment
